What was measured:
[1] = biological target: T1, 5'-AMP-activated protein kinase catalytic subunit alpha-1 (Homo sapiens, UniProt Q13131); experiment: Activation of recombinant AMPK alpha1 (1 to 394) (unknown origin) at 20 ug/mL after 2 hrs by scintillation proximity assay relative to PT1
Target sequence in this assay (Q13131 whole entry, looked up): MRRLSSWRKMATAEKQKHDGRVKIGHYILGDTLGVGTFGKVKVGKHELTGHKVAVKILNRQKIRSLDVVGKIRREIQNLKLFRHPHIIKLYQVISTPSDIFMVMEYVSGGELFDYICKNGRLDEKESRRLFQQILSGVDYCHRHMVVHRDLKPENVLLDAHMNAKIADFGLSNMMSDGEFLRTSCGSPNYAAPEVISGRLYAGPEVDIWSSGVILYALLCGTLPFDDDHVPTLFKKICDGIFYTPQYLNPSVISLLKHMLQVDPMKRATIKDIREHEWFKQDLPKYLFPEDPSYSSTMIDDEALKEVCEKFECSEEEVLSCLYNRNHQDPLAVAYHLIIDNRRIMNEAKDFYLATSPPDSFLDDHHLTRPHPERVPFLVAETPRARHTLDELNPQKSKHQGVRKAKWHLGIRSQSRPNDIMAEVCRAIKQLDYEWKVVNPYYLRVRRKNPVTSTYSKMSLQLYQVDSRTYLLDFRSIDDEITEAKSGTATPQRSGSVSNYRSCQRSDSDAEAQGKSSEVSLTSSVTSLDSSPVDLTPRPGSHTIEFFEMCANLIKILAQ

AMPK alpha2/beta1/gamma1 = AMPK alpha2/beta1/gamma1 (Homo sapiens, UniProt P54619+P54646+Q9Y478); experiment: Activation of recombinant AMPK alpha2beta1gamma1 (unknown origin) after 2 hrs by scintillation proximity assay; type: protein-complex assay
Sequence of AMPK alpha2/beta1/gamma1 (P54646 whole entry): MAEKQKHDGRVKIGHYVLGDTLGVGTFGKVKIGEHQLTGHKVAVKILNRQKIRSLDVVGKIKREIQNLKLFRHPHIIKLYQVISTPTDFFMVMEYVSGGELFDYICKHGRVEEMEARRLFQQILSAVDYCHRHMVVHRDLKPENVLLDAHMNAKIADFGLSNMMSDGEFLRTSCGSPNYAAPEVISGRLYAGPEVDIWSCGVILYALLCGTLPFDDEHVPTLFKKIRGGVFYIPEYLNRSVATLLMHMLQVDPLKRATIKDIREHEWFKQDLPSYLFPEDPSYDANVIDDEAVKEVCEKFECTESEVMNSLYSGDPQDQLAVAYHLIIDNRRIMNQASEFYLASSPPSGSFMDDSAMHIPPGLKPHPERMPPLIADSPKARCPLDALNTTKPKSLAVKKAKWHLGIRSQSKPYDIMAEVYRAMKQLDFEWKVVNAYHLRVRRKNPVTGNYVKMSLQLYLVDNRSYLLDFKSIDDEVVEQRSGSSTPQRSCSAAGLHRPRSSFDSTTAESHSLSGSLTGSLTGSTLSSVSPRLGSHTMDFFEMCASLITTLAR
Sequence of AMPK alpha2/beta1/gamma1 (P54619 whole entry): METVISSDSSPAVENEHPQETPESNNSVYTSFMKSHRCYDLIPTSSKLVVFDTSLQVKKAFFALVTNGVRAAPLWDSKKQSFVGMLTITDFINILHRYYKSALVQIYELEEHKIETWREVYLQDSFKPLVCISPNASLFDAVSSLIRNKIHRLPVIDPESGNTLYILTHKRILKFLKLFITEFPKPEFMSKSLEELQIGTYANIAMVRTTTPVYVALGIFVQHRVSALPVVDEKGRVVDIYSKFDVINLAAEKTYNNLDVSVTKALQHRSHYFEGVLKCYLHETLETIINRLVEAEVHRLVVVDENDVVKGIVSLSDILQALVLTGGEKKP
Sequence of AMPK alpha2/beta1/gamma1 (Q9Y478 whole entry): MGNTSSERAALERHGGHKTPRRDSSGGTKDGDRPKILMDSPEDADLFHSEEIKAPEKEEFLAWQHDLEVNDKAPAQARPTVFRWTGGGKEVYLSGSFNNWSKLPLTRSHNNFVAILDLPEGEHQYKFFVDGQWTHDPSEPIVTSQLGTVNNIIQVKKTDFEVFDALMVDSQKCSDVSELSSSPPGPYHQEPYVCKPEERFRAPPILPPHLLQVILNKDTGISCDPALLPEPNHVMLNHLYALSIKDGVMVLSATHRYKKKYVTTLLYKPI
Outline: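 Activation of bacterially expressed AMPK α2β1γ1 was measured by scintillation proximity assay. Efficacy is expressed relative to AMP.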

L6 [2] = experiment: Induction of AMPK phosphorylation in rat L6 cells by Western blotting analysis; type: cell-based
[3] = biological target: AMPK alpha2/beta1/gamma1 (Homo sapiens) (UniProt P54646+P54619+Q9Y478); experiment: Activation of recombinant AMPK alpha2beta1gamma1 (unknown origin) at 20 ug/mL after 2 hrs by scintillation proximity assay relative to AMP; type: protein-complex assay
Sequence of AMPK alpha2/beta1/gamma1 (Homo sapiens) (P54619 whole entry partner): as the sequence (P54619 whole entry) above
Sequence of AMPK alpha2/beta1/gamma1 (Homo sapiens) (P54646 whole entry): as the sequence (P54646 whole entry) above
Sequence of AMPK alpha2/beta1/gamma1 (Homo sapiens) (Q9Y478 2-270 partner limits assumed): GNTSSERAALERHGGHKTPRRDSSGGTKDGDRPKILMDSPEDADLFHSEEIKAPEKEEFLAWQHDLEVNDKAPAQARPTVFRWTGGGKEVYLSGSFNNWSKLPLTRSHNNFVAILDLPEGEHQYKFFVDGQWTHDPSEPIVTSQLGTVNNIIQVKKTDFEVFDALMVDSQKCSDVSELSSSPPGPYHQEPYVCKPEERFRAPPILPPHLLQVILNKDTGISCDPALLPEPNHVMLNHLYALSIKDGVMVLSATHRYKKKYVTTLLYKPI

L6 [4] = experiment: Induction of AMPK-mediated ACC phosphorylation in rat L6 cells by Western blotting analysis; type: cell-based
[5] = biological target: T1, 5'-AMP-activated protein kinase catalytic subunit alpha-1; experiment: Activation of recombinant AMPK alpha1 (1 to 394) (unknown origin) after 2 hrs by scintillation proximity assay
Target sequence in this assay (Q13131 whole entry): as the sequence (Q13131 whole entry, looked up) above

[6] = biological target: T1, 5'-AMP-activated protein kinase catalytic subunit alpha-1; experiment: Activation of human AMPK alpha1 (1 to 394) expressed in African green monkey COS7 cells; type: cell-based, COS-7
Target sequence in this assay (Q13131 whole entry): as the sequence (Q13131 whole entry, looked up) above

[7] = biological target: 5'-AMP-activated protein kinase catalytic subunit alpha-2 (Homo sapiens, UniProt P54646); experiment: Activation of human AMPK alpha2 (1 to 398) expressed in African green monkey COS7 cells; type: cell-based, COS-7
Sequence of 5'-AMP-activated protein kinase catalytic subunit alpha-2 (P54646 whole entry): as the sequence (P54646 whole entry) above

Mus musculus = experiment: Antidiabetic activity in diet-induced obese C57BL/6J mouse assessed as reduction in plasma triglyceride at 150 mg/kg, po qd for 4 weeks (reference value: 0.62 +/- 0.02 mM); type: functional
[8] = Activation of AMPK in rat primary hepatocytes assessed as inhibition of fatty acid biosynthesis by 14C-acetate incorporation assay; type: cell-based; settings: Hepatocyte
[9] = Activation of partially purified rat liver AMPK assessed as 33P-phosphorylation of SAMS peptide

Row | Structure (SMILES) | Activity [1] [%] | EC50 (AMPK alpha2/beta1/gamma1) [µM] | Efficacy [3] [%] | also measured
1 | O=C1N/C(=N/c2ccc(Cl)c(C(=O)O)c2)S/C1=C\c1ccc(-c2ccccc2Cl)o1 | < 50 | – | – | –
2 | O=C(O)c1cccc(CN2C(=O)/C(=C/c3ccc(-c4ccc(F)c(Cl)c4)o3)c3ccccc32)c1 | – | 4.8 | 122 | Activity (L6 [2]): Dose-dependent effect; Activity (L6 [4]): Dose-dependent effect
3 | O=C(O)c1cccc(CN2C(=O)/C(=C/c3ccc(-c4cccc([N+](=O)[O-])c4)o3)c3ccccc32)c1 | 341 | 3.2 | 152 | EC50 [5]: 2.1 µM; Activity (L6 [2]): Dose-dependent effect; Activity (L6 [4]): Dose-dependent effect
4 | O=C(O)c1cccc(CN2C(=O)/C(=C(\c3ccccc3)c3ccccc3OC(F)(F)F)c3ccccc32)c1 | – | 7.4 | 99 | –
5 | Cc1cc(-c2ccc(/C=C3\S/C(=N\c4cccc(C(=O)O)c4)NC3=O)o2)c([N+](=O)[O-])cc1C | 106 | – | – | –
6 | CC(C)/C(=C1\C(=O)N(Cc2cccc(C(=O)O)c2)c2ccccc21)c1ccccc1 | – | > 10 | < 50 | –
7 | O=C(O)c1ccc(CN2C(=O)/C(=C(\c3ccccc3)c3ccc(Cl)cc3)c3ccccc32)nc1 | – | 9.2 | 75 | –
8 | Cc1cc(-c2ccc(/C=C3\S/C(=N\c4ccccc4C(=O)O)NC3=O)o2)c([N+](=O)[O-])cc1C | 55 | – | – | –
9 | Cc1cc(-c2ccc(/C=C3\SC(=S)N(c4cccc(C(=O)O)c4)C3=O)o2)c([N+](=O)[O-])cc1C | < 50 | – | – | –
10 | O=C(O)c1cccc(CN2C(=O)/C(=C(\c3ccccc3)c3ccccc3Cl)c3ccccc32)c1 | – | 1.8 | 101 | –
11 | O=C1N/C(=N/c2ccc(Cl)c(C(=O)O)c2)S/C1=C\c1ccc(-c2ccccc2[N+](=O)[O-])o1 | < 50 | – | – | –
12 | O=C(O)c1cccc(CN2C(=O)/C(=C(\c3ccccc3)c3cccnc3)c3ccccc32)c1 | – | 3.2 | 96 | –
13 | O=C(O)c1cccc(CN2C(=O)/C(=C(\c3ccccc3)c3ccc(F)c(Cl)c3)c3ccccc32)c1 | – | 5.9 | 105 | –
14 | O=C1N/C(=N/c2ccc(Cl)c(C(=O)O)c2)S/C1=C\c1ccc(-c2cccc([N+](=O)[O-])c2)o1 | 176 | – | – | –
15 | Cc1cc(-c2ccc(/C=C3\S/C(=N\c4ccc(Cl)c(C(=O)O)c4)NC3=O)o2)c([N+](=O)[O-])cc1C | – | 0.3 | 40 | EC50 [5]: 9.6 µM; EC50 [6]: 9 µM; EC50 [7]: 12 µM
16 | O=C1/C(=C(\c2ccccc2)c2ccc(Cl)cc2)c2ccccc2N1Cc1ccccc1 | – | 1 | 70 | –
17 | COC(=O)c1cc(/N=C2/NC(=O)/C(=C/c3ccc(-c4cc(C)c(C)cc4[N+](=O)[O-])o3)S2)ccc1Cl | < 50 | – | – | –
18 | O=C(O)c1cccc(CN2C(=O)/C(=C(/c3ccc(Cl)cc3)C3CCCCC3)c3ccccc32)c1 | – | 4.6 | 103 | –
19 | CC(C)NC(=O)c1cccc(CN2C(=O)/C(=C(\c3ccccc3)c3ccc(Cl)cc3)c3ccccc32)c1 | – | 4.5 | 151 | –
20 | Cc1cc(-c2ccc(/C=C3\S/C(=N\c4ccc(F)cc4)NC3=O)o2)c([N+](=O)[O-])cc1C | < 50 | – | – | –
21 | CC(C)/C(=C1\C(=O)N(Cc2cccc(C(=O)O)c2)c2ccccc21)c1ccc(Cl)cc1 | – | 9.9 | 227 | –
22 | CC(C)c1ccc(/C(=C2/C(=O)N(Cc3cccc(C(=O)O)c3)c3ccccc32)c2ccccc2)cc1 | – | 4 | 97 | –
23 | CN(C)C(=N)NC(=N)N [METFORMIN] | – | – | – | Activity (Mus musculus): 0.5 mM
24 | N#Cc1c(O)c2c(-c3ccc(-c4ccccc4O)cc3)csc2[nH]c1=O | – | – | – | IC50 [8]: 3.2 µM; EC50 [9]: 0.8 µM
